Test results as given in ChEMBL document CHEMBL4513216, “Probing the Open Global Health Chemical Diversity Library for Multistage-Active Starting Points for Next-Generation Antimalarials” (ACS Infect Dis, 2020).

Experiment: Toxicity liver stage against HepG2, at 10uM
Assay type: cell-based
Design: test concentration 10 uM, cell line HepG2-A16-CD81EGFP
Settings: human, HepG2-A16-CD81EGFP cells; read-out: INHIBITION
In short: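 Uninfected HepG2-A16-CD81EGFP cells, 3 × 10^3 per well, 1536-well, plated on prespotted compound at 10 μM final, parasite-free screening media added to match infected plates; puromycin 10 μM positive, DMSO 0.5% negative; run in parallel with 48 h PbLuc assay at 37 °C, 5% CO2; viability by CellTiter-Glo luminescence, normalized to controls.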

## CC(C)n1nc2c(cc1=O)CN(Cc1nc3ccccc3o1)CC2
  cytotoxicity at 10 µM: -2.19%

## CCOc1ccccc1C(=O)N1CCn2c(nnc2C(F)(F)F)C1
  cytotoxicity at 10 µM: -2.99%

## Cc1cccc(CN2CC[C@H]3[C@H]2CCN3C(=O)c2cnn(C)c2)n1
  cytotoxicity at 10 µM: 14.4%

## c1cc(-c2ccc3nc(C4CCN(CC5CC5)CC4)nn3c2)ccn1
  cytotoxicity at 10 µM: -0.966%

## CN(C)C(=O)N1C[C@H]2CCC[C@@]2(COc2ccccn2)C1
  cytotoxicity at 10 µM: 3.24%

## COc1cccc(C(=O)N2CCN(CC(O)c3ccccc3)CC2)c1 (stereo not given)
  cytotoxicity at 10 µM: -46.7%

## CN(C)[C@@H]1CCN(C(=O)CC2CC2)[C@H]1Cc1cnn(C)c1
  cytotoxicity at 10 µM: -67.3%

## Cn1nccc1NC(=O)c1cccc(CN2C[C@H]3CC[C@@H](C2)N3)c1
  cytotoxicity at 10 µM: 6.56%

## Cc1ccccc1C1(CNCc2cnc(N3CCOCC3)nc2)CC1
  cytotoxicity at 10 µM: -8.23%

## CC(C)c1ccc(CC(=O)N2CCCC3(CN(C)C(=O)O3)C2)cc1 (stereo not given)
  cytotoxicity at 10 µM: 16.2%

## CCCS(=O)(=O)NC(C)C(=O)NCc1ccc(N2CCN(C)CC2)nc1 (stereo not given)
  cytotoxicity at 10 µM: -20.9%

## Cc1ccc(C(=O)NC2CCCN(C)C2)c(=O)[nH]1 (stereo not given)
  cytotoxicity at 10 µM: -6.96%

## Cc1cc(C(=O)N2CCNC(c3ccccc3)C2)c2ccc(F)cc2n1 (stereo not given)
  cytotoxicity at 10 µM: 3.09%

## O=C(c1cnccn1)N1CCCC(Cn2cc(C3CCCC3)nn2)C1 (stereo not given)
  cytotoxicity at 10 µM: -4.86%

## CC(C)COCC(NC(=O)c1cccnc1)c1ccco1 (stereo not given)
  cytotoxicity at 10 µM: -12.1%

## CS(=O)(=O)NC1CCN(Cc2coc(-c3ccccc3)n2)CC1
  cytotoxicity at 10 µM: -43.3%

## CCCn1nccc1NC(=O)CN1CCc2c(nc(C3CC3)n2C)C1
  cytotoxicity at 10 µM: 3.58%

## CCOCC1CN(Cc2ccc(OC)cc2)Cc2nn(CC3CC3)cc21 (stereo not given)
  cytotoxicity at 10 µM: 18%

## Cc1nc(C)n(CC2CN(Cc3noc(C4CC4)n3)CCO2)n1 (stereo not given)
  cytotoxicity at 10 µM: -8.15%

## CN(Cc1cc2cc(F)ccc2[nH]1)C(=O)C1CC(=O)N(C2CC2)C1 (stereo not given)
  cytotoxicity at 10 µM: 0.0448%

## COC(=O)C1CCN(C(=O)c2ccc(C)c(NS(C)(=O)=O)c2)CC1
  cytotoxicity at 10 µM: 3.98%

## COCc1nc(C(=O)N2CCCC2c2noc(C(C)C)n2)cs1 (stereo not given)
  cytotoxicity at 10 µM: 0.866%

## CC(C)c1nc2c(n1C)CCN(CC(=O)Nc1ccnn1C(C)C)C2
  cytotoxicity at 10 µM: -1.3%

## Cc1cc(-c2cc(C3CCOC3)c(C#N)c(N)n2)ccc1Cl (stereo not given)
  cytotoxicity at 10 µM: -0.611%

## O=C(NCc1ccccn1)[C@H]1COC[C@H]2CN(C3CCCC3)C[C@H]21
  cytotoxicity at 10 µM: -73.6%

## CCCc1noc(CN(C)C(=O)C2COc3ccccc3C2)n1 (stereo not given)
  cytotoxicity at 10 µM: -7.01%

## Cc1c[nH]c(CN2CCOC(c3ccc(Cl)cc3)C2)c(C)c1=O (stereo not given)
  cytotoxicity at 10 µM: 13.4%

## NCc1ccc(N2CCN(c3ncccn3)CC2)c(F)c1
  cytotoxicity at 10 µM: -50.8%

## CC(=O)N1CCC2(CCN(Cc3ccc(Cl)c(C(F)(F)F)c3)CC2)C1
  cytotoxicity at 10 µM: -81.9%

## Cc1ccc2c(n1)N(CC1CC1)CCN(S(=O)(=O)C1CC1)C2
  cytotoxicity at 10 µM: 12.4%

## Cc1nc(C)n(CC2CCCN2CCOc2ccc(F)cc2)n1 (stereo not given)
  cytotoxicity at 10 µM: 3.06%

## NC(=O)N1CC[C@H]2CO[C@H](CNC(=O)c3ccnnc3)[C@H]2C1
  cytotoxicity at 10 µM: -4.7%

## Cc1nc(C)c(CNC(=O)N2CCN(c3ccc(Cl)cn3)CC2)s1
  cytotoxicity at 10 µM: 55.8%

## CCOc1ccc(NCc2cnc(N3CCN(C)CC3)nc2)cn1
  cytotoxicity at 10 µM: -0.512%

## CC1CC2(CCN(C(=O)c3csnn3)CC2)c2ccccc21 (stereo not given)
  cytotoxicity at 10 µM: -137%

## CCN(C)S(=O)(=O)NCC(O)c1cc2ccccc2s1 (stereo not given)
  cytotoxicity at 10 µM: -8.26%

## COc1ccc(C(O)C(=O)N2CCC(c3nccn3C(C)C)CC2)cc1 (stereo not given)
  cytotoxicity at 10 µM: -0.355%

## O=C(c1ccno1)N1CC(c2nc(-c3ccco3)no2)C1
  cytotoxicity at 10 µM: -11.3%

## NC(=O)c1cc2c(nc1N)CCN(C(=O)C1CCCCC1)C2
  cytotoxicity at 10 µM: -21.8%

## O=C(c1cnns1)N1CCN(Cc2ccc(F)cc2Cl)CC1
  cytotoxicity at 10 µM: -127%

## Cc1cnc(N2CC[C@H]3[C@@H]2CCC(=O)N3c2ccccc2)nc1
  cytotoxicity at 10 µM: 4.15%

## c1ncn(CC2CCCCN2Cc2csc(-c3ccsc3)n2)n1 (stereo not given)
  cytotoxicity at 10 µM: -2.48%

## Cc1nnsc1-c1nnc2sc(C(C)C)nn12
  cytotoxicity at 10 µM: -9.74%

## Cc1ccc2c(c1)C(NC(=O)N(C)C)CC21CCN(C(C)C)CC1 (stereo not given)
  cytotoxicity at 10 µM: -0.493%

## Cn1c(CCCNC(=O)Nc2cn[nH]c2)nc2ccccc21
  cytotoxicity at 10 µM: 21.9%

## CC(C)N(Cc1ccccc1)C(=O)c1cc(C2CCCN2C)ccn1 (stereo not given)
  cytotoxicity at 10 µM: -18.7%

## CN(Cc1cscn1)Cc1cc2c(cc1Br)OCO2
  cytotoxicity at 10 µM: -4%

## Cc1ncsc1CNC(=O)CCN1CCN(c2ccccn2)CC1
  cytotoxicity at 10 µM: 2.31%

## CCc1cnc(CNC(=O)NCCc2ccc(O)cc2)s1
  cytotoxicity at 10 µM: 2.31%

## COCC(=O)N[C@H](C(=O)NC(C)c1cccc(C)c1C)C(C)C (stereo not given in full)
  cytotoxicity at 10 µM: 5.38%

## CCn1ncc2c1CN(C(=O)Cc1cccs1)CC2COC (stereo not given)
  cytotoxicity at 10 µM: 4.7%

## Cc1nc(C)n(CC2CN(CC(=O)Nc3ccncc3)CCO2)n1 (stereo not given)
  cytotoxicity at 10 µM: -0.654%

## COc1ccc2oc(C(C)NC(=O)NC3CCN(C)CC3)c(C)c2c1 (stereo not given)
  cytotoxicity at 10 µM: 2.62%

## O=C(NC1CCCC1)N1CCC2(CC1)CC(Oc1cccnc1)CO2 (stereo not given)
  cytotoxicity at 10 µM: -5.6%

## O=C1CCN(CCCS(=O)(=O)c2ccc(Cl)cc2)CCN1
  cytotoxicity at 10 µM: 2.43%

## Fc1ccc(-c2nc(CN3CCOC(Cn4cccn4)C3)co2)cc1 (stereo not given)
  cytotoxicity at 10 µM: -3.78%

## O=C(CN1CCc2cncnc2C1)NC(C1CC1)C1CC1
  cytotoxicity at 10 µM: -5.42%

## N#Cc1cccc(N2CCOC3(CNCCOC3)C2)n1 (stereo not given)
  cytotoxicity at 10 µM: 2.61%

## Cn1cc(N2CC3(CCN(S(C)(=O)=O)C3)CC2=O)cn1 (stereo not given)
  cytotoxicity at 10 µM: 9.04%

## COCC(=O)N1CCC2(CC1)CCn1c(-c3cccc(OC)c3)cnc12
  cytotoxicity at 10 µM: -5.21%

## CCc1ncncc1C(=O)Nc1ccc2ccn(CCN(C)C)c2c1
  cytotoxicity at 10 µM: 6.11%

## CC(C)N(C)CCCNC(=O)c1cnn(C(C)C)c1C(F)(F)F
  cytotoxicity at 10 µM: 5.31%

## CC(C)N(CC1CCCN(CC(N)=O)C1)C(=O)OC(C)(C)C (stereo not given)
  cytotoxicity at 10 µM: -5.66%

## Cc1ccsc1CN(CCN(C)C)Cc1ccccn1
  cytotoxicity at 10 µM: -16.1%

## Cc1ccc(CN(CCCn2ccnc2)Cc2ccccc2O)s1
  cytotoxicity at 10 µM: -14.6%

## COc1ccc2c(c1)CC(NCCCn1nc(C)nc1C)CC2 (stereo not given)
  cytotoxicity at 10 µM: -3.27%

## Cc1ccc(CNC(=O)CN(CCC(N)=O)c2ccc(F)cc2)cc1
  cytotoxicity at 10 µM: -2.62%

## O=C(C1CCCOC1)N1CCCCc2ccccc21 (stereo not given)
  cytotoxicity at 10 µM: -5.51%

## Cc1nc(CN2CCN(c3ncnc4ccccc34)CC2)no1
  cytotoxicity at 10 µM: 61.5%

## O=C(NCCCN1CCOCC1)c1ccc(-c2ccccc2)[nH]c1=O
  cytotoxicity at 10 µM: -2.48%

## CC(C)(C)c1c[nH]c([C@@H]2COCCN2C2CCCCC2)n1
  cytotoxicity at 10 µM: -1.6%

## O=C(c1ccc2cccc(F)c2n1)N1CCN(CCn2cncn2)CC1
  cytotoxicity at 10 µM: 7.02%

## CN(Cc1cc(Cl)ccc1Cl)Cc1ncnn1C
  cytotoxicity at 10 µM: -0.943%

## CNc1nc(C(=O)NCc2cccnc2N(C)C)cs1
  cytotoxicity at 10 µM: -7.57%

## CC(C)COC(=O)N1CC(=O)N(CCc2ccccc2)CC(O)C1 (stereo not given)
  cytotoxicity at 10 µM: -16.6%

## O=C1NC2(CCN(Cc3cccnc3)CC2)CC1c1cccnc1 (stereo not given)
  cytotoxicity at 10 µM: 3.14%

## CN(Cc1cnccn1)C(=O)Nc1cc(F)cc(N2CCCC2)c1
  cytotoxicity at 10 µM: 1.8%

## CC[S+]([O-])CCc1nc(CC(C)C)nn1-c1ccc2c(c1)OCCO2 (stereo not given)
  cytotoxicity at 10 µM: 4.24%

## Cc1ccc(-c2nc(CN3CCN(C(=O)C4CC4)CC3)cs2)o1
  cytotoxicity at 10 µM: -12.6%

## COc1cccc(S(=O)(=O)N2C[C@@H](N(C)C)[C@H](C(C)C)C2)c1
  cytotoxicity at 10 µM: -51.2%
